Results taken from PubChem BioAssay AID720543 (The Scripps Research Institute Molecular Screening Center, 2013).
About 2,000 (0.54%) of roughly 370,000 compounds were called active. What follows is part of a selection rich in actives, with near analogues and random picks from the rest. Unmarked numbers belong to inactive results.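 How the source made its calls: active means inhibition exceeding the mean over every tested compound plus 3 SD (cut at about 30% in these data); inactive means the rest.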

Target: (Lyso)-N-acylphosphatidylethanolamine lipase (Mus musculus) (UniProt Q8VD66)
Sequence (Q8VD66 whole entry, looked up): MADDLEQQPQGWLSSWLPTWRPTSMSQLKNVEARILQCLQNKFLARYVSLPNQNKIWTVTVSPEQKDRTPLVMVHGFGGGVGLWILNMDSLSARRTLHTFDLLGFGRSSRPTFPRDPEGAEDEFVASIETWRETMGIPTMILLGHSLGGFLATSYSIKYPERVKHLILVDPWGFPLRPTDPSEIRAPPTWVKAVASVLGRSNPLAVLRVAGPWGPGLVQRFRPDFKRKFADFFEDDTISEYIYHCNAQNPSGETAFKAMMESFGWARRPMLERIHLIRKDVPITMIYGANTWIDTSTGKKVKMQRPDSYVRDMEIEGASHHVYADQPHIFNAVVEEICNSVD
Experiment: mouse ABHD4 hydrolase activity blockers – biochemical, fluorescence polarization, primary screen (AID 720543);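 further: 0% = plate median of compound wells and 100% = S159A mutant with DMSO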
Conditions: purified mABHD4, FP-Rh probe fluorescence polarization; at 8.92 µM; active compounds read high
Summary of the method: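 Test system: mABHD4 protein; Read-out basis: % inhibition; Incubation: 45 min + 60 min at 25 °C; Repeats: single replicate; Technique: fluorescence polarization with parallel and perpendicular emission, 525/598 nm; Compound: 8.92 µM, single dose; Benchmarks: full inhibition S159A mutant plus DMSO, zero as sample-well median.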

Structure (SMILES)	inhibition
CC1CCCCC1NC(=O)CSc1nnc(-c2ccncc2)n1CCCN(C)C (stereo not drawn)	18.4%
COc1ccc(C(=O)NC(=S)N2CCCCC2c2cccnc2)cc1OC (stereo not drawn)	-3.67%
O=C(O)c1cc([N+](=O)[O-])c(Nc2cccc3ccccc23)c([N+](=O)[O-])c1	35.4% (active)
CN1CCN(C(=O)C(=O)c2cn(CC(=O)N3CCCC3)c3ccccc23)CC1	8.39%
CCOc1ccc2sc(NS(=O)(=O)c3ccc(N)cc3)nc2c1	16.3%
C=CCNC(=S)N1CCN(CCN=Cc2c(C)[nH]n(-c3ccc([N+](=O)[O-])cc3)c2=O)CC1	-6.41%
C=CCN(Cc1ccc2c(c1)OCO2)C(C#CC1CC1)C(C)(C)C (stereo not drawn)	7.34%
CC/C(=C(/c1ccccc1)c1ccc(OCC[N+](C)(C)C)cc1)c1ccccc1	30% (active)
O=S(=O)(/N=C(/Nc1ccccc1)c1ccccc1)c1cccs1	1.09%
C[C@H]1[C@H](NC(=O)c2cccc(N(C)C)c2)CC[C@@]23CCCN2C(=O)CCC[C@@H]13	4.02%
CC1CCCCN1C(=O)Cn1c(=O)oc2cc(S(=O)(=O)N3CCCCC3)ccc21 (stereo not drawn)	8.03%
COC(=O)[C@]12C[C@H](CC(=O)NCc3ccccc3)C(=O)N(Cc3ccccc3)C1=C[C@H](COCc1ccccc1)O[C@@H]2C	-5.73%
Cc1cccc(-n2cnc(C(=O)NNC(=S)Nc3ccccc3)c2)n1	43.3% (active)
CCOc1ccc(S(=O)(=O)NCCC(=O)NCC(C)(C)N2CCOCC2)cc1	4.91%
O=C(Nc1cc(Cl)cc(Cl)c1)OCCN1CCCC12CCC(c1ccccc1)CC2 (stereo not drawn)	2.15%
CCOc1c(Br)cc(/C=C2\C(=O)N(CCC#N)N=C2C)cc1OC	-10.7%
NC1=CC(=O)C(=O)c2cccnc21	59.2% (active)
CC1CCN(c2ccc(S(=O)(=O)Nc3cc(C(=O)O)cc(C(=O)O)c3)cc2[N+](=O)[O-])CC1	-0.48%
CC(=O)OCCN1CCCC12CCC(c1ccccc1)CC2 (stereo not drawn)	0.33%
Cc1nnsc1C(=O)N/N=C/c1cccc(C(F)(F)F)c1	3.14%
Cc1cccc(N2CCN(C(=O)c3ccccc3NC(=O)C3CCCCC3C(=O)O)CC2)c1 (stereo not drawn)	2.26%
O=C(O)C1C2CC2CN1C(=O)c1ccc(Cl)cc1Cl (stereo not drawn)	0.74%
Cc1cc(/C=N/Nc2ccc([N+](=O)[O-])cn2)c(C)n1-c1cccc(C(=O)O)c1	45.6% (active)
